From ChEMBL document CHEMBL2424622, “Development of amino-pyrimidine inhibitors of c-Jun N-terminal kinase (JNK): kinase profiling guided optimization of a 1,2,3-benzotriazole lead” (Bioorg Med Chem Lett, 2013)

Assays:
LIM domain kinase 2 = LIM domain kinase 2 (Homo sapiens, UniProt P53671); experiment: Competitive binding affinity to LIMK2 (unknown origin) at 10 uM in presence of ATP relative to control
Outline: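 In vitro ATP-site competition binding assay, part of profiling against a diverse panel of 128 kinases. Each compound was tested at a single concentration of 10 µM. Kinome selectivity was summarized as S15 selectivity scores.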

[1] = target: T1, Serine/threonine-protein kinase DCLK3 (Homo sapiens) (UniProt Q9C098); experiment: Competitive binding affinity to DCAMKL3 (unknown origin) at 10 uM in presence of ATP relative to control
T1 sequence (whole entry): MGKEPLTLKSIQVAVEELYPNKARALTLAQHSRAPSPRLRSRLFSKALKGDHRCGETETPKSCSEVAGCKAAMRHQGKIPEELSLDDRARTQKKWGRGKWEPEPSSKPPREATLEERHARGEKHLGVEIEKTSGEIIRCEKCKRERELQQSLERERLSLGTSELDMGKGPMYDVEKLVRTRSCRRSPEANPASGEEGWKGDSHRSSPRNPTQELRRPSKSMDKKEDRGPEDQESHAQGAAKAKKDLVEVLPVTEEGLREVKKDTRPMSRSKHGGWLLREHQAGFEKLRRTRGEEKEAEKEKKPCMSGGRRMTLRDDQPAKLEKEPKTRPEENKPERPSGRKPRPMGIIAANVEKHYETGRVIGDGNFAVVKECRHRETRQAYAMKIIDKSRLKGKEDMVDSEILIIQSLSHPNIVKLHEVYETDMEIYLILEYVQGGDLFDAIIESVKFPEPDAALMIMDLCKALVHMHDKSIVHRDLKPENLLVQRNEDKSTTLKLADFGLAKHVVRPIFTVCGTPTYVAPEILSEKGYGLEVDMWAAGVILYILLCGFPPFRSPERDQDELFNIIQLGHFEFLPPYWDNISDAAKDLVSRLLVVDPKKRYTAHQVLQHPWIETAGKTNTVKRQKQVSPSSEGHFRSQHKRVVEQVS

[2] = target: Serine/threonine-protein kinase 24 (Homo sapiens) (UniProt Q9Y6E0); experiment: Competitive binding affinity to MST3 (unknown origin) at 10 uM in presence of ATP relative to control
Serine/threonine-protein kinase 24 (Homo sapiens), sequence (Q9Y6E0 whole entry, looked up): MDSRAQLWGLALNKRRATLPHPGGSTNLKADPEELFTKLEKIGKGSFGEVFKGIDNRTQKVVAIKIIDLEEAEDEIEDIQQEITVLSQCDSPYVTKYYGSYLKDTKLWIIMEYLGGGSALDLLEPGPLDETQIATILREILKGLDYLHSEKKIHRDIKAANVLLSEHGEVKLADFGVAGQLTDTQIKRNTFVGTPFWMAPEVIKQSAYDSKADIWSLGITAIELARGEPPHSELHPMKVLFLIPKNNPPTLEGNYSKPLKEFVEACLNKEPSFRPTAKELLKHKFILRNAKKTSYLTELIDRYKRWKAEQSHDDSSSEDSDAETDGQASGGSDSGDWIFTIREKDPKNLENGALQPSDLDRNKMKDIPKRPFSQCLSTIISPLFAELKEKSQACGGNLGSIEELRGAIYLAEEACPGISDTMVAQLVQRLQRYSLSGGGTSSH

[3] = target: T2, Serine/threonine-protein kinase 4 (Homo sapiens) (UniProt Q13043); experiment: Competitive binding affinity to MST1 (unknown origin) at 10 uM in presence of ATP relative to control
T2 sequence (whole entry): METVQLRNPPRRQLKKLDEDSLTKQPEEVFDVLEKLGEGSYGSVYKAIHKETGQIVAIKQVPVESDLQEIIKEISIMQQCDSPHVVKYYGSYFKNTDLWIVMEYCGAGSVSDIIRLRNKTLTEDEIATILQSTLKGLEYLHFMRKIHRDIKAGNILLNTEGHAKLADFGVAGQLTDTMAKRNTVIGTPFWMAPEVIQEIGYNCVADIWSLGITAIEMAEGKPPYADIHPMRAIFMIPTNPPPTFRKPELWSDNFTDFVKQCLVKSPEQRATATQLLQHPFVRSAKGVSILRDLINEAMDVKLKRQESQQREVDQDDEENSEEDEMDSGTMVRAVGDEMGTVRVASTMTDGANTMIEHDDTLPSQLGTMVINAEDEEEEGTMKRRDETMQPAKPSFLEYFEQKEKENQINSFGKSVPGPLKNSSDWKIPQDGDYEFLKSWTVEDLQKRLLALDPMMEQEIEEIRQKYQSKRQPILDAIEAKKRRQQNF

[4] = system: Mast/stem cell growth factor receptor Kit (Homo sapiens), P10721 [D816V]; experiment: Competitive binding affinity to KIT D816V mutant (unknown origin) at 10 uM in presence of ATP relative to control
Mast/stem cell growth factor receptor Kit (Homo sapiens), P10721 [D816V], sequence (P10721 whole entry D816V): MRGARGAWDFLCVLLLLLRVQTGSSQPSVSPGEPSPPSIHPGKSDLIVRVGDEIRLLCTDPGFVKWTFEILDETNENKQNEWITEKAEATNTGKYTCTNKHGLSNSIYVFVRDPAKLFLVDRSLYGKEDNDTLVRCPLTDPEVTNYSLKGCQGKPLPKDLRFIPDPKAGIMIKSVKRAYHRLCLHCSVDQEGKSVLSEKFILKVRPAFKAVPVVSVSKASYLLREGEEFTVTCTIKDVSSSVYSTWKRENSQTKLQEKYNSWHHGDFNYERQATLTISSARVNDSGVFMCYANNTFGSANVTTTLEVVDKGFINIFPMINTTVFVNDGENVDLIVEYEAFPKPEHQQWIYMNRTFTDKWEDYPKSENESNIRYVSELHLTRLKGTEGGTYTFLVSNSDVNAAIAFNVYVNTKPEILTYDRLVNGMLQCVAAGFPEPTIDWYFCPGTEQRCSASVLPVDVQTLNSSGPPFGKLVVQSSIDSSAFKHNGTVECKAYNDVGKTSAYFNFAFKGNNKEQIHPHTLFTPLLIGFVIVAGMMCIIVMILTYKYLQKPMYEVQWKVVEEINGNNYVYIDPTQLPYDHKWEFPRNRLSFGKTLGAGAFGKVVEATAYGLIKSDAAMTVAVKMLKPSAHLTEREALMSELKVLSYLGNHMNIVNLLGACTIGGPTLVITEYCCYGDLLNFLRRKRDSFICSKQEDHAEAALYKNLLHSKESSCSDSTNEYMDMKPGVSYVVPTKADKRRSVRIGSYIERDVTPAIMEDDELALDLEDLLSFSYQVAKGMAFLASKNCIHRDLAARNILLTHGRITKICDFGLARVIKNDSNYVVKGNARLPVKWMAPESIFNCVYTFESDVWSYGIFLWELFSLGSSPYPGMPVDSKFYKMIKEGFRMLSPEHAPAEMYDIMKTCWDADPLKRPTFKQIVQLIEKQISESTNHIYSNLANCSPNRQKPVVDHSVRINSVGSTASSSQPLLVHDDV

[5] = target: RAC-beta serine/threonine-protein kinase (Homo sapiens) (UniProt P31751); experiment: Competitive binding affinity to AKT2 (unknown origin) at 10 uM in presence of ATP relative to control
RAC-beta serine/threonine-protein kinase (Homo sapiens), sequence (P31751 whole entry): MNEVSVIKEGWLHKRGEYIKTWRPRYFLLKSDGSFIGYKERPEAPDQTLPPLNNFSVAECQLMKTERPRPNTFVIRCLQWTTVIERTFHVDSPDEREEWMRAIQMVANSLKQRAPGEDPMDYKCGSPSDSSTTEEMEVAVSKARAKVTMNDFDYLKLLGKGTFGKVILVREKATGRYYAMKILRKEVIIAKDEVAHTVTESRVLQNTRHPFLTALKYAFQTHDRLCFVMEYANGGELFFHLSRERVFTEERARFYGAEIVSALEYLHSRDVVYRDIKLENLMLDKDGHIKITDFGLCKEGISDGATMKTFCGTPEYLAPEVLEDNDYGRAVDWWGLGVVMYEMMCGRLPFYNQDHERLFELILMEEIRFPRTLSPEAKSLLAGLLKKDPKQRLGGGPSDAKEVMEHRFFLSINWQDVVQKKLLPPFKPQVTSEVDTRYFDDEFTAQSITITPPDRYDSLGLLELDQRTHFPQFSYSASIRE

[6] = target: T3, Serine/threonine-protein kinase TNNI3K (Homo sapiens) (UniProt Q59H18); experiment: Competitive binding affinity to […] (unknown origin) at 10 uM in presence of ATP relative to control
T3 sequence (whole entry): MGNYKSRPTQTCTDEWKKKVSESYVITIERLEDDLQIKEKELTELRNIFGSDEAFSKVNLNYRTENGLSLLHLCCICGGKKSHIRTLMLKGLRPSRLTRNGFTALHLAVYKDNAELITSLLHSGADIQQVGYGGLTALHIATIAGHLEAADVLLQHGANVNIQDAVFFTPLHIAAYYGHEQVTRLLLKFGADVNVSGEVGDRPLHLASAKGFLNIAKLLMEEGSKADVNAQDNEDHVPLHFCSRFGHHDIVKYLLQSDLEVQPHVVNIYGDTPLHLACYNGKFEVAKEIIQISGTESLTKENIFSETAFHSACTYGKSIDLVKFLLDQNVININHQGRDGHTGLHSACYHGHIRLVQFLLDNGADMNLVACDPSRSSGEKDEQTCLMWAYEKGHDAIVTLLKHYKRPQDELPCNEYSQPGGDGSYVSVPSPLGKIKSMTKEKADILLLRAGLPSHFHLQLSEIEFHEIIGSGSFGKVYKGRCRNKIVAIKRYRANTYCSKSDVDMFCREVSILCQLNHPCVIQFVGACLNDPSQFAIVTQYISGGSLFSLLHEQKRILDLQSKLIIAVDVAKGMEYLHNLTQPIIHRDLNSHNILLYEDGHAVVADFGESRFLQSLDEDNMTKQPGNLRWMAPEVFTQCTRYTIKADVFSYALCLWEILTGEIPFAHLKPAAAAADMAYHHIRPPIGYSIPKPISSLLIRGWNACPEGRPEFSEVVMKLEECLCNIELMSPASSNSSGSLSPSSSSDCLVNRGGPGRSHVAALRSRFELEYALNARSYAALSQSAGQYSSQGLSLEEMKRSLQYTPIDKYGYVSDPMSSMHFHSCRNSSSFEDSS

Homo sapiens = species: Homo sapiens; experiment: Selectivity ratio of IC50 for human JNK2 to IC50 for human JNK1
Outline: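 JNK1 and JNK2 activities were each measured as phosphorylation of GST-ATF2 (19–96) with [γ-33P]ATP, and IC50s were determined for each enzyme. The ratio is JNK2 IC50 over JNK1 IC50. IC50s are the mean of at least three experiments.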

LIM domain kinase 2, sequence (P53671 whole entry, looked up, the tested form may be a part): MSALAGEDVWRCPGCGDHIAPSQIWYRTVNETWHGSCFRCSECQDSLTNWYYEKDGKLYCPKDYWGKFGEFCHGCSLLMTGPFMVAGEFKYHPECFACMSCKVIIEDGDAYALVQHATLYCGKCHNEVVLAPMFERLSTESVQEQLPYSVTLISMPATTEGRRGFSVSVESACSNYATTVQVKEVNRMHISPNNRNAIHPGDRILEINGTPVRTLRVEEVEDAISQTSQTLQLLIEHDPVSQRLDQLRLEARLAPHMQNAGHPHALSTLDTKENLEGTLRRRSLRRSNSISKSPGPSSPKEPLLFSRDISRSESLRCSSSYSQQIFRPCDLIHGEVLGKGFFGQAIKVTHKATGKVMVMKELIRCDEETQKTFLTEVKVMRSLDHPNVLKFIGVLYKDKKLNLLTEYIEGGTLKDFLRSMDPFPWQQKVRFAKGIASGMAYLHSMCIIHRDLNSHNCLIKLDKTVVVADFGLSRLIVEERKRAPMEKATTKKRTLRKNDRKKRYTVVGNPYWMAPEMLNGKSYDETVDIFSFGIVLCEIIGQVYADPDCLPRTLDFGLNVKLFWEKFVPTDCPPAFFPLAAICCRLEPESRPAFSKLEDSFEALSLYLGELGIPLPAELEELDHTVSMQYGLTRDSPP

In the case of CS(=O)(=O)CCCOc1cccc2c1ccn2-c1ccnc(N[C@H]2CC[C@H](C(=O)N3CCC(O)CC3)CC2)n1, the inhibition (LIM domain kinase 2) was > 85% and the inhibition [1] was > 85%.

With O[C@H]1CC[C@H](Nc2nccc(-n3ccc4ccccc43)n2)CC1 the inhibition [2] was 83%, the inhibition [3] was < 50% and the inhibition (LIM domain kinase 2) was 81%. For the same compound, the inhibition [4] was < 50%, the inhibition [1] was 84% and the inhibition [5] was < 50%. For the same compound, the inhibition [6] was < 50%.

In the case of N[C@H]1CC[C@H](Nc2nccc(-n3nnc4ccccc43)n2)CC1, the Ratio IC50 (Homo sapiens) was 4.

In the case of O[C@H]1CC[C@H](Nc2nccc(-n3nnc4ccccc43)n2)CC1, the inhibition [2] was 78%, the inhibition [3] was < 50% and the inhibition (LIM domain kinase 2) was 78%. The inhibition [4] was 98%, the inhibition [1] was 92% and the inhibition [5] was < 50%. For the same compound, the inhibition [6] was < 50% and the Ratio IC50 (Homo sapiens) was 4.

With O[C@H]1CC[C@H](Nc2nccc(-n3ncc4ccccc43)n2)CC1 the inhibition [2] was 78%, the inhibition [3] was < 50% and the inhibition (LIM domain kinase 2) was 76%. The inhibition [4] was 63%, the inhibition [1] was 73% and the inhibition [5] was < 50%. For the same compound, the inhibition [6] was < 50%.

O=C([C@H]1CC[C@H](Nc2nccc(-n3nnc4ccccc43)n2)CC1)N1CCOCC1 was tested, and the Ratio IC50 (Homo sapiens) was 4.

With O[C@H]1CC[C@H](Nc2nccc(-c3n[nH]c4ccccc34)n2)CC1 the inhibition (LIM domain kinase 2) was 100%, the inhibition [4] was 94% and the inhibition [5] was < 50%. The inhibition [6] was < 50%.
